The results in this text go back to ChEMBL document CHEMBL3875202, “Design and optimization of aspartate N-acetyltransferase inhibitors for the potential treatment of Canavan disease” (Bioorg Med Chem, 2017).

Where a SMILES comes first, the peptide text is derived from it.

This experiment in a line: Inhibition of recombinant human His-tagged maltose binding protein fused ANAT expressed in Escherichia coli NiCo21(DE3) using L-aspartate as substrate after 15 mins in presence of acetyl-CoA by DTNB based spectrophotometric method. The method in brief:
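MBP-ANAT-His fusion purified on Ni Sepharose then amylose column. Assay: 20 mM HEPES pH 7.4, 150 mM NaCl, 5% glycerol, 40 µM DTNB, 40 µM acetyl-CoA, 2 mM L-aspartate, 25 µg enzyme, 200 µl total. Read at 412 nm for at least 15 min. Ki from twofold inhibitor dilutions; no-inhibitor and no-aspartate/no-inhibitor controls; pH of top-dose wells checked.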
With `O=C(O)C[C@H](NC(=O)OCc1ccccc1)C(=O)O`, the Ki was found to be 17 µM.
`O=C(O)CC[C@H](NC(=O)c1ccccc1)C(=O)O`: the Ki was 130 µM.
Regarding `O=C(O)CC[C@H](NC(=O)OCc1ccccc1)C(=O)O`, the inhibitory constant (Ki) is 12 µM.
On to `O=C(O)CCNCc1ccc(C(=O)O)c(C(=O)O)c1`, for which the Ki stood at 1710 µM.
For `C=CCN(CC(=O)O)Cc1ccc(C(=O)O)c(C(=O)O)c1`, the inhibition constant (Ki) was determined as 719 µM.
`O=C(O)CN(Cc1ccccc1)Cc1ccc(C(=O)O)c(C(=O)O)c1`: the inhibition constant Ki was 420 µM.
On to `O=C(O)CN(Cc1ccc(C(=O)O)c(C(=O)O)c1)c1cccc2ccccc12`, for which the Ki is 115 µM.
`O=C(O)CN(Cc1ccc(C(=O)O)c(C(=O)O)c1)c1ccc2ccccc2c1`: the Ki was 538 µM.
As for `O=C(O)CN(CCN1CCOCC1)Cc1ccc(C(=O)O)c(C(=O)O)c1`, the figure is 1080 µM; as for `O=C(O)CN(Cc1ccc(C(=O)O)c(C(=O)O)c1)c1ccc(-c2ccccc2)cc1`, 953 µM; as for `O=CCN(CC(=O)O)Cc1ccc(C(=O)O)c(C(=O)O)c1`, 1290 µM.
As for `O=C(O)CN(Cc1ccc(C(=O)O)c(C(=O)O)c1)Cc1ccccc1Br`, the figure is 114 µM; as for `O=C(O)CN(Cc1cccc(Br)c1)Cc1ccc(C(=O)O)c(C(=O)O)c1`, 269 µM.
The result for `O=C(O)CN(Cc1ccc(Br)cc1)Cc1ccc(C(=O)O)c(C(=O)O)c1` reads 1200 µM; that for `Cc1ccccc1CN(CC(=O)O)Cc1ccc(C(=O)O)c(C(=O)O)c1`, 1400 µM; that for `Cc1cccc(CN(CC(=O)O)Cc2ccc(C(=O)O)c(C(=O)O)c2)c1`, 1700 µM.
Consider `Cc1ccc(CN(CC(=O)O)Cc2ccc(C(=O)O)c(C(=O)O)c2)cc1`, for which the inhibition constant (Ki) was 4230 µM.
The result for `O=C(O)CN(Cc1ccc(C(=O)O)c(C(=O)O)c1)Cc1ccccc1C(F)(F)F` reads 390 µM.
On to `O=C(O)CN(Cc1cccc(C(F)(F)F)c1)Cc1ccc(C(=O)O)c(C(=O)O)c1`, for which the Ki worked out at 104 µM.
For the compound `O=C(O)CN(Cc1ccc(C(F)(F)F)cc1)Cc1ccc(C(=O)O)c(C(=O)O)c1`, the inhibition constant (Ki) was found to be 791 µM.
Turning to `O=C(O)CN(Cc1ccc(C(=O)O)c(C(=O)O)c1)Cc1ccccc1OC(F)(F)F`, the Ki came to 464 µM.
In the case of `O=C(O)CN(Cc1cccc(OC(F)(F)F)c1)Cc1ccc(C(=O)O)c(C(=O)O)c1`, the Ki came to 246 µM.
Turning to `O=C(O)CN(Cc1ccc(OC(F)(F)F)cc1)Cc1ccc(C(=O)O)c(C(=O)O)c1`, the inhibition constant (Ki) was 749 µM.
For the compound `O=C(O)CN(Cc1ccc(OC(F)F)cc1)Cc1ccc(C(=O)O)c(C(=O)O)c1`, the inhibitory constant (Ki) is 489 µM.
Consider `O=C(O)CN(Cc1ccc(C(=O)O)cc1)Cc1ccc(C(=O)O)c(C(=O)O)c1`, for which the inhibition constant (Ki) was determined as 104 µM.
For the compound `NC(=O)c1ccc(CN(CC(=O)O)Cc2ccc(C(=O)O)c(C(=O)O)c2)cc1`, the Ki worked out at 1880 µM.
As for `CC(C)(C)c1ccc(CN(CC(=O)O)Cc2ccc(C(=O)O)c(C(=O)O)c2)cc1`, the figure is 687 µM; as for `O=C(O)CN(Cc1ccc(C(F)(F)C(F)(F)C(F)(F)F)cc1)Cc1ccc(C(=O)O)c(C(=O)O)c1`, 426 µM.
The result for `O=C(O)CCN(Cc1ccc(Br)cc1)Cc1ccc(C(=O)O)c(C(=O)O)c1` reads 370 µM.
Regarding `O=C(O)CCN(Cc1ccc(C(F)(F)F)cc1)Cc1ccc(C(=O)O)c(C(=O)O)c1`, the Ki worked out at 186 µM.
As for `CCCC(=O)N[C@@H](CCC(=O)O)C(=O)O`, the figure is 270 µM.
As to `O=C(O)C[C@H](NC(=O)CCCc1ccccc1)C(=O)O`, the inhibitory constant (Ki) was found to be 200 µM.
The result for `O=C(O)CCN(Cc1ccc(C(=O)O)c(C(=O)O)c1)Cc1ccc(C(=O)O)cc1-c1ccccc1` reads 47.4 µM.
Consider `O=C(O)CCN(Cc1ccc(C(=O)O)c(C(=O)O)c1)Cc1ccc(C(=O)O)cc1C(F)(F)F`, for which the inhibitory constant (Ki) stood at 17 µM.
As to `CC(=O)c1ccc(CN(CC(=O)O)Cc2ccc(C(=O)O)c(C(=O)O)c2)cc1`, the inhibition constant (Ki) is 2540 µM.
Regarding `O=C(O)CC[C@H](NC(=O)CCc1ccccc1)C(=O)O`, the Ki was 38 µM.
Regarding `O=C(O)C[C@H](NCCCCc1ccccc1)C(=O)O`, the inhibition constant (Ki) was 100 µM.
Take `O=C(O)CCN(Cc1ccc(C(=O)O)c(C(=O)O)c1)Cc1c(Cl)cc(C(=O)O)cc1Cl` [listing 1 of 2 here]: the inhibition constant (Ki) was 0.6 µM.
Turning to `O=C(O)C[C@H](NC(=O)CCc1ccccc1C(F)(F)F)C(=O)O`, the inhibition constant Ki was found to be 100 µM.
As for `O=C(O)CC[C@H](NC(=O)CCCc1ccccc1)C(=O)O`, the figure is 610 µM; as for `O=C(O)CCN(Cc1ccc(C(=O)O)c(C(=O)O)c1)Cc1ccccc1Br`, 173 µM; as for `O=C(O)CCC[C@H](NC(=O)Cc1ccccc1)C(=O)O`, 1160 µM.
In the case of `O=C(O)CCN(Cc1ccc(C(=O)O)c(C(=O)O)c1)c1cccc2ccccc12`, the inhibition constant (Ki) turned out to be 34 µM.
In the case of `O=C(O)C[C@H](NC(=O)c1ccc2ccccc2c1)C(=O)O`, the inhibition constant Ki worked out at 390 µM.
As for `O=C(CCc1ccccc1)NC(C(=O)O)C(=O)O`, the figure is 1400 µM; as for `O=C(O)C[C@H](NCCCc1ccccc1)C(=O)O`, 120 µM; as for `O=C(O)C[C@H](NC(=O)CCc1cccc(C(F)(F)F)c1)C(=O)O`, 1220 µM.
Turning to `O=C(O)CCC[C@H](NC(=O)c1ccccc1)C(=O)O`, the Ki came out at 1600 µM.
The result for `O=C(O)CCN(Cc1ccc(C(=O)O)c(C(=O)O)c1)Cc1ccc(C(=O)O)cc1Br` reads 2.01 µM; that for `O=C(O)CCN(Cc1ccc(C(=O)O)c(C(=O)O)c1)Cc1ccc(C(=O)O)cc1F`, 4.06 µM; that for `O=C(O)CC[C@H](NC(=O)Cc1ccccc1)C(=O)O`, 250 µM.
Turning to `COc1ccc(CCC(=O)N[C@@H](CC(=O)O)C(=O)O)cc1`, the Ki stood at 1500 µM.
The result for `O=C(O)C[C@H](NC(=O)CBr)C(=O)O` reads more than 2000 µM; that for `O=C(O)C[C@H](NC(=O)CCc1ccc(O)c(O)c1)C(=O)O`, 1560 µM.
As to `O=C(O)CCC[C@H](NC(=O)CCc1ccccc1)C(=O)O`, the Ki was found to be 2900 µM.
As for `O=C(O)CCN(Cc1ccc(C(=O)O)c(C(=O)O)c1)Cc1ccc(C(=O)O)cc1-c1cccc2ccccc12`, the Ki turned out to be 187 µM.
As to `O=C(O)CCN(Cc1ccc(C(=O)O)cc1)Cc1ccc(C(=O)O)c(C(=O)O)c1`, the Ki stood at 29 µM.
`CC(C)(C)C(=O)N[C@@H](CCCC(=O)O)C(=O)O`: the Ki is 760 µM.
Take `Cc1cccc(CN(CCC(=O)O)Cc2ccc(C(=O)O)c(C(=O)O)c2)c1`: the Ki stood at 563 µM.
For `O=C(O)CCN(Cc1ccc(C(=O)O)c(C(=O)O)c1)Cc1ccccc1C(F)(F)F`, the Ki was 88 µM.
For `O=C(O)C[C@H](NC(=O)CCl)C(=O)O`, the inhibitory constant (Ki) worked out at 200 µM.
For `O=C(O)C[C@H](NC(=O)Cc1ccccc1)C(=O)O`, the Ki amounted to 460 µM.
The result for `O=C(O)CCN(Cc1ccc(C(=O)O)c(C(=O)O)c1)Cc1ccc(C(=O)O)cc1Cl` reads 1.7 µM.
Regarding `CC(C)(C)C(=O)N[C@@H](CCC(=O)O)C(=O)O`, the inhibition constant (Ki) came out at 280 µM.
With `O=C(O)C[C@H](NCc1ccccc1)C(=O)O`, the inhibition constant (Ki) amounted to 620 µM.
As for `Cc1ccc(CN(CCC(=O)O)Cc2ccc(C(=O)O)c(C(=O)O)c2)cc1`, the Ki is 2750 µM.
The result for `O=C(O)CCN(Cc1cccc(Br)c1)Cc1ccc(C(=O)O)c(C(=O)O)c1` reads 101 µM.
Consider `O=C(O)CCN(Cc1ccc(C(=O)O)c(C(=O)O)c1)c1ccc(-c2ccccc2)cc1`, for which the inhibition constant (Ki) amounted to 550 µM.
For `O=C(O)C[C@H](NC(=O)CCc1ccccc1)C(=O)O`, the Ki came out at 31 µM.
For `O=C(O)CCN(Cc1ccc(C(=O)O)c(C(=O)O)c1)Cc1c(Cl)cc(C(=O)O)cc1Cl` [listing 2 of 2 here], the Ki amounted to 0.61 µM.
As for `O=C(O)C[C@H](NC(=O)CCc1ccc(-c2ccccc2)cc1)C(=O)O`, the figure is 210 µM.
As for `O=C(O)C[C@H](NC(=O)c1ccc(C(F)(F)F)cc1)C(=O)O`, the figure is 380 µM; as for `O=C(O)CCN(Cc1ccc(C(=O)O)c(C(=O)O)c1)Cc1c(Br)cc(C(=O)O)cc1Br`, 0.77 µM; as for `Cc1ccccc1CN(CCC(=O)O)Cc1ccc(C(=O)O)c(C(=O)O)c1`, 724 µM.
Consider `Cc1ccccc1CCC(=O)N[C@@H](CC(=O)O)C(=O)O`, for which the inhibition constant Ki stood at 280 µM.
`O=C(O)CCN(Cc1cccc(C(F)(F)F)c1)Cc1ccc(C(=O)O)c(C(=O)O)c1`: the inhibition constant Ki was found to be 37 µM.
As to `O=C(O)CCC[C@H](NC(=O)CCCc1ccccc1)C(=O)O`, the inhibition constant (Ki) came out at 740 µM.
`O=C(O)C[C@H](NC(=O)c1ccccc1)C(=O)O`: the inhibition constant (Ki) was more than 2000 µM.
As to `CCCC(=O)N[C@@H](CCCC(=O)O)C(=O)O`, the Ki is more than 2000 µM.
As to `O=C(O)CCC[C@H](NC(=O)CCC(=O)O)C(=O)O`, the Ki is more than 2000 µM.
Regarding `O=C(O)CCN(Cc1ccc(C(=O)O)c(C(=O)O)c1)Cc1ccc(C(=O)O)c(C(F)(F)F)c1`, the Ki is 930 µM.
For `O=C(O)/C=C(\Br)C(=O)O`, the inhibitory constant (Ki) worked out at 367 µM.
Turning to `O=C(O)C[C@H](NCCc1ccccc1)C(=O)O`, the Ki worked out at 250 µM.
For `CC(C)(C)c1ccc(CN(CCC(=O)O)Cc2ccc(C(=O)O)c(C(=O)O)c2)cc1`, the Ki came to 1660 µM.
On to `C[C@H](N)C(=O)N[C@@H](CC(=O)O)C(=O)O` (H-Ala-Asp-OH), for which the Ki is 1600 µM.
